Active and inactive are the calls of the source. No cut-off for these calls is given here.
Experiments:
[1] = target: T1, Sortase A (Staphylococcus aureus) (UniProt Q9S446); assay: Irreversible inhibition of Staphylococcus aureus SrtA deltaN24 mutant transpeptidation activity using […] as substrate assessed as remaining activity at 10 fold IC50 preincubated for 1 hr followed by protein dilution and subsequent substrate addition measured every 2 mins for 20 mins by FRET assay relative to control
T1 sequence (whole entry): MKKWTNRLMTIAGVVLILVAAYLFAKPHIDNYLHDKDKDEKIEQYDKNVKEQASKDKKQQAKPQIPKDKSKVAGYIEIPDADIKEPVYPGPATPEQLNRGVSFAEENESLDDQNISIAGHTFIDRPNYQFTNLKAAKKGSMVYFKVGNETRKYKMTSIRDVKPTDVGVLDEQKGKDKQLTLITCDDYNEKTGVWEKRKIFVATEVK

[2] = target: T1, Sortase A (Staphylococcus aureus); assay: Inhibition of Staphylococcus aureus Newman SrtA assessed as decrease in SpA display by FITC-IgG-based fluorescence assay; conditions: Staphylococcus aureus subsp. aureus str. Newman
[3] = target: T2, Sortase A (Staphylococcus aureus, UniProt Q9S446); assay: Inhibition of Staphylococcus aureus SrtA deltaN24 mutant transpeptidation activity using abz-LPATG-dnp as substrate preincubated for 10 mins followed by substrate addition measured every 2 mins for 20 mins by FRET assay
[4] = test system: Staphylococcus aureus; assay: Antibiofilm activity against Staphylococcus aureus Newman assessed as inhibition of biofilm biomass after 18 hrs by crystal violet staining-based assay; type: functional, organism-based
[5] = target: T2, Sortase A; assay: (§1) Inhibition of Staphylococcus aureus SrtA deltaN24 mutant assessed as decrease in transpeptidation of IsdA (64 to 323 residues) incubated for 1.25 hrs in presence of NH2-Gly3 nucleophile by SDS-PAGE method
In short: (§2)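 Affinity-purified IsdA64–323, a natural SrtA substrate, incubated with purified SrtA ΔN24 and NH2-Gly3 nucleophile, with or without compound. Sorting-signal cleavage giving the transpeptidation product resolved by SDS-PAGE; inhibition seen as partial or complete loss of product.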

[6] = target: T1, Sortase A (Staphylococcus aureus); assay: Inhibition of Staphylococcus aureus Newman SrtA assessed as decrease in SpA display by SDS/PAGE immunoblotting assay; conditions: Staphylococcus aureus subsp. aureus str. Newman
[7] = test system: Staphylococcus aureus; assay: Growth inhibition of Staphylococcus aureus Newman at 150 uM incubated for 12 hrs measured every hour by spectrophotometry; type: organism-based; conditions: in vivo
[8] = test system: Staphylococcus aureus; assay: Growth inhibition of Staphylococcus aureus Newman at 50 uM measured every hour; type: organism-based; conditions: in vivo
[9] = target: T1, Sortase A (Staphylococcus aureus); assay: Binding affinity to Staphylococcus aureus 15N-labelled SrtA deltaN59 mutant at 1:0 and 1:1 molar ratio of protein and compound by 2D 1H-15N HSQC spectra method
[10] = target: T1, Sortase A (Staphylococcus aureus); assay: Irreversible inhibition of Staphylococcus aureus SrtA deltaN24 mutant transpeptidation activity using abz-LPATG-dnp as substrate assessed as ratio Kinact to Ki incubated for 5 to 25 mins by FRET assay
[11] = target: T1, Sortase A (Staphylococcus aureus); assay: Irreversible binding affinity to Staphylococcus aureus SrtA deltaN24 mutant at 10 fold IC50 preincubated with compound for 1 hr followed by protein dilution by ESI-LC/MS method
[12] = target: T1, Sortase A (Staphylococcus aureus); assay: (§3) Irreversible inhibition of Staphylococcus aureus SrtA deltaN24 mutant transpeptidation activity using abz-LPATG-dnp as substrate incubated for 5 to 25 mins by FRET assay
[13] = target: T2, Sortase A; assay: as §3
[14] = target: T1, Sortase A (Staphylococcus aureus); assay: Irreversible binding affinity to Staphylococcus aureus SrtA deltaN24 mutant at Cys184 at 10 fold IC50 preincubated with compound for 1 hr followed by protein dilution by ESI-LC-MS/MS method
[15] = target: T1, Sortase A (Staphylococcus aureus); assay: Binding affinity to Staphylococcus aureus 15N-labelled SrtA deltaN59 C184A mutant at 1:0, 1:1, 1:2, 1:5 and 1:10 molar ratio of protein and compound by 2D 1H-15N HSQC spectra method
[16] = target: T1, Sortase A (Staphylococcus aureus); assay: as §1; in short: as §2

Row | Compound | Activity [1] [%] | inhibition [2] | IC50 [3] [µM] | inhibition [4] | IC50 [5] [µM] | inhibition [6] | growth inhibition (GI) [7] | growth inhibition (GI) [8] | Activity [9] | Ratio [10] [µM⁻¹ min⁻¹] | Activity [11] | Kinact [12] [min⁻¹] | Ki [13] [µM] | Activity [14] | Activity [15] | inhibition [16]
1 | O=C1C[C@H]2O[C@@H](CCc3ccccc3)C3=C(C(=O)C=CC3=O)[C@H]2O1 | < 10 | Dose-dependent effect | 19.4 | Dose-dependent effect | 50 | Dose-dependent effect | Non-Toxic |  |  |  |  |  |  |  |  | 
2 | CC(C)=CC[C@H](O)C1=CC(=O)c2c(O)ccc(O)c2C1=O [ALKANNIN] |  |  | 0.36 |  | 5 |  |  | Toxic |  |  |  |  |  |  |  | 
3 | O=C1C[C@H]2O[C@H](CCc3ccccc3)C3=C(C(=O)C=CC3=O)[C@H]2O1 | < 10 | Dose-dependent effect | 6.2 | Dose-dependent effect | 10 | Dose-dependent effect | Non-Toxic |  | Active | 0.0109 | Active | 0.0388 | 3.57 | Active | inactive | 
4 | CC(C)=CC[C@@H](O)C1=CC(=O)c2c(O)ccc(O)c2C1=O [SHIKONIN] |  |  | 0.3 |  | 5 |  |  | Toxic |  |  |  |  |  |  |  | 
5 | CCCNC1=C(C)C(=O)c2c(/C=C/S(=O)(=O)c3ccccc3)cccc2C1=O |  |  | > 50 |  |  |  |  |  |  |  |  |  |  |  |  | inactive

— ChEMBL document CHEMBL4118124, “Quinone skeleton as a new class of irreversible inhibitors against Staphylococcus aureus sortase A” (Bioorg Med Chem Lett, 2018)
